Experimental data collected from several papers.
Protocols differ between the studies behind these lines.
Target: Mitogen-activated protein kinase 11 (MAPK11, Homo sapiens, UniProt Q15759)

Cc1ccc(NC(=O)c2ccc(C)c(C(F)(F)F)c2)cc1C#Cc1nn(C2CCC(O)CC2)c2ncnc(N)c12 (stereo not shown)
remaining signal (cell-free assay; 10 µM): -2%

O=C1NC(c2ccccn2)Sc2ccccc21 (stereo not shown)
remaining binding (cell-free assay; competition with immobilised ligand; 1 µM): 100%

CNc1cccc2cc(C(=O)Nc3ccc(C(=O)O)cc3)c(=O)[nH]c12
inhibition (enzyme activity; inhibitor; 10 µM): -2.4%

CC1=C(C#N)C(c2ccc3c(c2)c(NC(=O)c2ccccc2C)nn3C)C(C#N)=C(C)N1
remaining binding (cell-free assay; competition with immobilised ligand; 1 µM): 100%

Cn1c2c(c3ccc(Cl)c(Cl)c31)C(C#N)C1(CCN(C(=O)OC(C)(C)C)CC1)NC2=O (racemic)
ΔTm (thermal stability; DSF; 10 µM): -0.8 °C

CN([C@@H]1CCc2c(CC(=O)O)c3ccccc3n2C1)S(=O)(=O)c1ccc(F)cc1
remaining binding (cell-free assay; competition with immobilised ligand; 1 µM): 88%

CN1CC(Oc2cnc(C#N)cc2-c2ccn3nc(NC(=O)C4CC4)cc3c2)C1
inhibition (enzyme activity; inhibitor; 1 µM): 10%

CCN1CCC2(CC1)NC(=O)c1c(c3ccc(Cl)c(Cl)c3n1C)C2C#N (racemic)
ΔTm (thermal stability; DSF; 10 µM): -0.3 °C

O=C(NCCCC1CCCCC1)c1ccc(CNC(=O)c2cnn(-c3ccccc3)c2C(F)(F)F)cc1
remaining binding (cell-free assay; competition with immobilised ligand; 0.1 µM): 100%

O=C1NC(=O)c2cc(Nc3ccc(F)cc3)c(Nc3ccc(F)cc3)cc21
remaining signal (cell-free assay; 0.5 µM): 94.6%

CO[C@H]1CC[C@H](CNc2ccc(S(=O)(=O)NC(=O)c3ccc(N4CCN(CC5=C(c6ccc(Cl)cc6)CC(C)(C)CC5)CC4)cc3Oc3cnc4[nH]ccc4c3)cc2[N+](=O)[O-])CC1
remaining binding (cell-free assay; competition with immobilised ligand; 1 µM): 60%

CCN(CC)CCNC(=O)c1c(C)[nH]c(/C=C2\C(=O)Nc3ccc(F)cc32)c1C
inhibition (enzyme activity; inhibitor; 10 µM): 3%

Cn1c2c(c3ccc(Cl)c(Cl)c31)C(C#N)C1(CCNCC1)NC2=O (racemic)
ΔTm (thermal stability; DSF; 10 µM): 0.2 °C

CC/C(=N\NC(=O)NCc1cccc(O)c1)c1ccc(O)c(C)c1O
inhibition (enzyme activity; inhibitor; 0.1 µM): 0.5%

COc1cccc2c(NCc3ccccc3)nc(-n3c(N)nc4ccccc43)nc12
inhibition (target engagement in cells; inhibitor; chemoproteomics; 20 mM): -9.6%

Oc1cccc(-c2nc(N3CCOCC3)c3oc4ncccc4c3n2)c1
remaining signal (cell-free assay; 0.5 µM): 103%

Cc1cc(NC(=O)c2cccc(S(F)(F)(F)(F)F)c2)cc(-n2ccn3nc(-c4cccnc4)cc23)c1
remaining binding (cell-free assay; competition with immobilised ligand; 1 µM): 98.1%

O=C(Nc1cnn(-c2csc(C(=O)NC3COC3)c2)c1)Nc1c(F)cccc1Cl
remaining activity (enzyme activity; inhibitor; 5 µM): 91.7%

CN1CCC2(CC1)NC(=O)c1c(c3ccc(Cl)c(Cl)c3n1C)C2C#N (racemic)
ΔTm (thermal stability; DSF; 10 µM): 0.4 °C

CCC(=O)N[C@@H]1CC[C@H](C(=O)N(C)c2ccc(-c3nc4ccccc4o3)cc2)C1
remaining binding (cell-free assay; competition with immobilised ligand; 1 µM): 83%

COc1cc2ncnc(Nc3ccc(Oc4ccccc4)cc3C)c2cc1OC
inhibition (enzyme activity; inhibitor; 1 µM): 5%

O=C(CSc1nc2nccnc2c(=O)n1CCc1ccccc1)Nc1nccs1
inhibition (enzyme activity; inhibitor; 10 µM): 5%
